Assay outcomes (PubChem BioAssay)
Hits are enriched below; roughly 2.3% of the tested compounds scored in any of these assays.
TRPC4 agonist: TRPC4 (mouse) channel activation; B-score at 10 µM; Q9QUQ5; 310,000 compounds, 0.49% hits; HEK293 TRPC4beta/mu-opioid, Fluo4 calcium fluorescence; active compounds read high;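 active = B-score above 5 SD of library B-scores, and initial fluorescence ratio not above library mean plus 5 SD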;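 note: positive B-score marks a calcium rise read as TRPC4 activation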
Target sequence (Q9QUQ5 whole entry, looked up): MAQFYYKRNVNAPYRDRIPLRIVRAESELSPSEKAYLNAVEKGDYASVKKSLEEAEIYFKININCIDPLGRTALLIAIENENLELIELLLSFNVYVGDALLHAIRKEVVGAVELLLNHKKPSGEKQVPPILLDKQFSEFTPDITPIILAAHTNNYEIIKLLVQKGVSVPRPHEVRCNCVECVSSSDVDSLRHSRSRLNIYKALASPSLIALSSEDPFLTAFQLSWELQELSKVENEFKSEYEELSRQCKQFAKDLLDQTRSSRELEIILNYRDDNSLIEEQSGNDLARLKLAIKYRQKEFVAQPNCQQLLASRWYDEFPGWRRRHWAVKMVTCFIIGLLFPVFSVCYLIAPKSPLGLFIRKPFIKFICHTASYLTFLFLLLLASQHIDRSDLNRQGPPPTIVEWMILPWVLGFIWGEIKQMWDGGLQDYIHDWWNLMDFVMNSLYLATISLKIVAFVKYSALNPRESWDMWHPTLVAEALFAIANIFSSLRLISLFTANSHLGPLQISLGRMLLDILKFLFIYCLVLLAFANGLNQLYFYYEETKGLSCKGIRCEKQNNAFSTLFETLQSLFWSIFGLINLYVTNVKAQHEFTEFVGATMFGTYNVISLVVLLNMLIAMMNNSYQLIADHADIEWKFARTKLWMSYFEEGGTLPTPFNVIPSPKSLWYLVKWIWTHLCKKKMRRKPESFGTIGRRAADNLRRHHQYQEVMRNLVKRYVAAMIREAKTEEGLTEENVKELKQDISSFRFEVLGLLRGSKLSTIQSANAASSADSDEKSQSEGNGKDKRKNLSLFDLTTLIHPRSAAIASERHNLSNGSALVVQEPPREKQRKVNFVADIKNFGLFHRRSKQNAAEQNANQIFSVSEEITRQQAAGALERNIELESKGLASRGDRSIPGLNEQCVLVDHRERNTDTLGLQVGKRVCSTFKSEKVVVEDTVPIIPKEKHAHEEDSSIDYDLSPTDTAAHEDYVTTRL
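Incubation: 45 min room-temperature Fluo4 loading, 110 s read / System: HEK293 cells stably co-expressing mouse TRPC4beta and mu-opioid receptor / Signal: Fluo4 fluorescence, kinetic / Control set: buffer (low) and maximal DAMGO (high) / Measure: integrated baseline-normalised fluorescence ratio, converted to per-well B score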
TRPC4 inh: blocks the mouse TRPC4 cation channel | Q9QUQ5 | B-score at 10 µM | HEK293 TRPC4beta/mu-opioid, DAMGO-evoked Fluo4 calcium flux; active compounds read low | AID 2247 | 300,000 compounds, 0.39% hits;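 active = B-score over 3 SD under the library average, no early fluorescence shift, positive overall ratio signal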
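test system = HEK293 cells with stable TRPC4beta plus mu-opioid receptor expression | detection = Fluo4 Ca2+ flux fluorescence | read-out = integrated fluorescence ratio relative to baseline, converted to per-well B score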
TRPC4 PAM: allosterically enhances the mouse TRPC4 cation channel | HEK293 TRPC4beta/mu-opioid, DAMGO EC20, Fluo-4 Ca2+ flux; active compounds read high | B-score at 10 µM | 310,000 compounds, 0.42% hits | AID 2227;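 active = B-score of calcium response area above 5 SD of library B-scores, with initial fluorescence ratio within 5 SD of library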
TRPC6 act: activates the mouse TRPC6 cation channel; Q61143; HEK293-TRPC6 membrane potential dye fluorescence; active compounds read high; B-score at 10 µM; 310,000 compounds, 0.13% hits; AID 2550;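 active = B-score of the integrated fluorescence ratio above library mean plus 3 SD, and starting fluorescence ratio within library mean plus 5 SD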;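 note: higher score means more depolarization so channel activation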
TRPC6 inhibitor: inhibitors of mouse TRPC6 channel; Q61143; HEK293-TRPC6, membrane potential dye, ACh-evoked depolarization; active compounds read low; B-score at 10 µM; 310,000 compounds, 1.1% hits;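 active = B-score under library mean minus 3 SD, initial fluorescence not abnormally high, positive integrated signal ratio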;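 note: B-score derived from integrated fluorescence ratio over the kinetic read; more negative B-score means stronger inhibition of depolarization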
TRPC4 sel inh 2: second check of whether TRPC6 inhibitors also affect mouse TRPC4; shares compounds with TRPC6 inhibitor; HEK293 TRPC4/MOR, membrane potential dye fluorescence; channel activated by saturating DAMGO dose; inhibition, % at 10 µM; 920 compounds, 42% hits; AID 2776;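 active = compounds whose fluorescence signal differed from control wells by over 3 SD, either direction, in both duplicate plates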
TRPC4 spec: tests whether TRPC6 inhibitors also affect mouse TRPC4; shares compounds with TRPC6 inhibitor; HEK293 TRPC4/mu-opioid, membrane potential fluorescence; activity change, negative = inhibition, % at 10 µM; 920 compounds, 61% hits;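 active = rise or fall in signal beyond 3 SD of buffer-only wells in both replicate plates, either sign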;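 note: integrated kinetic ratio of fluorescence range over baseline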
HEK293 MPD ctr 2-1: parental HEK293 nonspecific activity of TRPC6 inhibitors, second screen | shares compounds with TRPC6 inhibitor | AID 2779 | signal change vs control, % at 10 µM | parental HEK293 membrane potential dye fluorescence; maximal acetylcholine challenge after compound addition | 920 compounds, 31% hits;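 active = membrane potential signal moving either way by over 3 SD of the maximum-effect control, in both duplicate plates, meaning non-specific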
HEK293 MPD ctr-1: parental HEK293 nonspecific activity of TRPC6 inhibitors | parental HEK293 membrane potential dye fluorescence | shares compounds with TRPC6 inhibitor | AID 2780 | membrane potential signal change, % at 10 µM | 920 compounds, 60% hits;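 active = membrane potential signal shifting up or down by more than 3 SD of buffer-only wells, on both duplicate plates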
HEK293 MPD ctr-2: counter-screen for TRPC6 modulators: effect in parental HEK293 cells; AID 488924; 2,400 compounds, 51% hits; shares compounds with TRPC6 inhibitor; membrane potential dye fluorescence; membrane potential signal change, % at 10 µM;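 active = membrane potential signal moves up or down beyond 5 SD from buffer-only wells, on both duplicate plates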
HEK293 MPD ctr 2-2: second check of TRPC6 modulator effects in parental HEK293 cells; shares compounds with TRPC6 inhibitor; membrane potential dye fluorescence; after compound, maximal acetylcholine stimulation; inhibition, % at 10 µM; 2,400 compounds, 14% hits;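 active = membrane potential signal drops by more than 5 SD from the mean control signal, in both duplicate plates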
TRPC4/MOR mod: mouse TRPC4 off-target activity of TRPC6 modulators; shares compounds with TRPC6 inhibitor; HEK293 TRPC4/mu-opioid, membrane potential fluorescence; percent change from control (negative = decrease, positive = increase), % at 10 µM; 2,400 compounds, 69% hits; AID 488927;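 active = membrane potential signal moved up or down beyond 5 SD of buffer control wells, in both duplicate plates, actives on both sides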
TRPC4 ctr inh 2: second check of whether TRPC6 modulators also affect mouse TRPC4; inhibition, % at 10 µM; 2,400 compounds, 55% hits; HEK293 TRPC4/mu-opioid, membrane potential dye fluorescence; stimulated with maximal-effect DAMGO; shares compounds with TRPC6 inhibitor;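 active = drop in membrane potential signal beyond 5 SD of the control wells in both duplicate plates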;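 note: TRPC4 counter screen for TRPC6 hits run under conditions tuned for TRPC6 not TRPC4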
TRPC6 inh conf: confirmation of mouse TRPC6 inhibitors; 3,300 compounds, 43% hits; AID 488960; shares compounds with TRPC6 inhibitor; HEK293-TRPC6, membrane potential dye, ACh-evoked depolarization; inhibition, % at 10 µM;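 active = fluorescence ratio falls more than 5 SD below the full-stimulation control mean, in both duplicate runs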;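 note: integrated fluorescence ratio of peak minus minimum over baseline after agonist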
TRPC6 act confirm: confirmation of mouse TRPC6 activators | HEK293-TRPC6 membrane potential dye fluorescence, FDSS | activation, % at 10 µM | 2,800 compounds, 11% hits | shares compounds with TRPC6 inhibitor | AID 488961;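 active = ratio signal rise beyond 5 SD above unstimulated control wells' mean, seen in both duplicate runs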
Numbers stand for hits; i = inactive; nt = no result given.

SMILES	TRPC4 agonist	TRPC4 inh	TRPC4 PAM	TRPC6 act	TRPC6 inhibitor	TRPC6 inh conf	TRPC6 act confirm	others
O=c1c2ccccc2nc(SCc2ccc([N+](=O)[O-])cc2)n1CCCO	i	-6	i	i	-5.5	i	i	HEK293 MPD ctr-2=i;HEK293 MPD ctr 2-2=i;TRPC4/MOR mod=i;TRPC4 ctr inh 2=84%
CCCn1c(C)cc(=O)c2cc(NC(=O)c3ccccn3)ccc21	i	i	i	i	-10.6	86.0%	i	HEK293 MPD ctr-2=-345.0%;HEK293 MPD ctr 2-2=125.5%;TRPC4/MOR mod=-58.0%;TRPC4 ctr inh 2=73.5%
CCOC(=O)c1cnc2c(C(F)(F)F)cccc2c1NCCCN1CCOCC1	i	i	i	i	-7.15	i	i	HEK293 MPD ctr-2=-185.0%;HEK293 MPD ctr 2-2=i;TRPC4/MOR mod=-34.5%;TRPC4 ctr inh 2=51.5%
CCN(CC)CCNc1ccc(CO)c2sc3ccccc3c(=O)c12	i	i	i	i	-5.2	i	i	HEK293 MPD ctr-2=-96%;HEK293 MPD ctr 2-2=i;TRPC4/MOR mod=-37%;TRPC4 ctr inh 2=67%
CC(C)c1ccc2c(c1)C1(NN=C(c3ccccc3)S1)C(=O)N2 (stereo not drawn)	i	i	11	i	-5.7	46%	i	HEK293 MPD ctr-2=-150%;HEK293 MPD ctr 2-2=i;TRPC4/MOR mod=-33%;TRPC4 ctr inh 2=75%
CC(C)c1ccc2c(c1)C(N1CCNCC1)Cc1ccc(F)cc1S2 (stereo not drawn)	i	i	i	i	i	nt	nt
Cc1cccn2c(=O)c3cc(C(=O)NCCc4ccccc4)c(=N)n(CCCn4ccnc4)c3nc12	i	i	i	i	-6.2	i	i	HEK293 MPD ctr-2=i;HEK293 MPD ctr 2-2=100%;TRPC4/MOR mod=i;TRPC4 ctr inh 2=i
COc1ccccc1OC(C)C(=O)N1CC(=O)Nc2ccccc21 (stereo not drawn)	i	i	i	i	i	nt	nt
CN(C)C(CNC(=O)CCOc1ccccc1)c1ccco1 (stereo not drawn)	i	nt	i	i	i	nt	nt
CN(c1ccccc1)P(=O)(N(C)c1ccccc1)N(C)c1ccccc1	i	i	i	i	-9.5	66%	nt	TRPC4 sel inh 2=i;TRPC4 spec=29%;HEK293 MPD ctr 2-1=i;HEK293 MPD ctr-1=15%
O=C(O)COC(=O)Cc1ccccc1Nc1c(Cl)cccc1Cl	i	i	i	i	i	nt	nt
CC1CC(C)CN(C(=O)c2ccc3c(c2NCCO)C(=O)c2ccccc2C3=O)C1 (stereo not drawn)	i	i	i	i	-7	68%	i	HEK293 MPD ctr-2=-246%;HEK293 MPD ctr 2-2=i;TRPC4/MOR mod=-45%;TRPC4 ctr inh 2=80%
COc1ccc(/C(C)=N/NC2=NCCN2)cc1Cl	i	i	i	i	i	nt	nt
Cc1ccc(S(=O)(=O)N2CCC(C(=O)OCC(=O)N3CCCC3=O)CC2)cc1C	i	i	i	i	i	nt	nt
O=C(O)c1ccc(NC(=O)C2(c3ccccc3)CCCC2)cc1	i	i	i	i	i	nt	nt
Cc1cc(/C=N/n2c(COc3ccccc3C)nc3ccccc3c2=O)c(O)c([N+](=O)[O-])c1	i	i	i	i	i	nt	nt
CC(C)(C)C(=O)Nc1sc(-c2ccccc2)cc1C(=O)O	i	i	i	i	i	nt	nt
